Tb MetRS inh – Trypanosoma brucei MetRS inhibition | purified T. brucei MetRS, ATP depletion, Kinase-Glo luminescence | inhibition, % at 11.9 µM | 360,000 compounds, 0.4% hits | AID 624268;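 active = inhibition above a per-plate cutoff of the control wells' mean inhibition plus 3 SD, cut at about 5.5% in these data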;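 note: 0% = DMSO wells median and 100% = median of wells with control inhibitor compound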
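assay system = parasite MetRS enzyme | timing = 15 min preincubation, 2 h reaction, all 25 °C | evaluation = percent inhibition relative to median high and low control wells | medium = HEPES buffer containing pyrophosphatase, BSA, spermine, DTT | compound = single dose, 11.9 µM final nominal, 0.9% final DMSO | detection = Kinase-Glo luminescence, ATP depletion format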
PLC-gamma1 inh – blocks human PLC-gamma1 enzyme activity; AID 720700; 370,000 compounds, 0.84% hits; P19174; purified PLC-gamma1, fluorogenic substrate, fluorescence; inhibition, % at 12.2 µM; in the data active = inhibition above about 9.5%
Target sequence (P19174 whole entry, looked up): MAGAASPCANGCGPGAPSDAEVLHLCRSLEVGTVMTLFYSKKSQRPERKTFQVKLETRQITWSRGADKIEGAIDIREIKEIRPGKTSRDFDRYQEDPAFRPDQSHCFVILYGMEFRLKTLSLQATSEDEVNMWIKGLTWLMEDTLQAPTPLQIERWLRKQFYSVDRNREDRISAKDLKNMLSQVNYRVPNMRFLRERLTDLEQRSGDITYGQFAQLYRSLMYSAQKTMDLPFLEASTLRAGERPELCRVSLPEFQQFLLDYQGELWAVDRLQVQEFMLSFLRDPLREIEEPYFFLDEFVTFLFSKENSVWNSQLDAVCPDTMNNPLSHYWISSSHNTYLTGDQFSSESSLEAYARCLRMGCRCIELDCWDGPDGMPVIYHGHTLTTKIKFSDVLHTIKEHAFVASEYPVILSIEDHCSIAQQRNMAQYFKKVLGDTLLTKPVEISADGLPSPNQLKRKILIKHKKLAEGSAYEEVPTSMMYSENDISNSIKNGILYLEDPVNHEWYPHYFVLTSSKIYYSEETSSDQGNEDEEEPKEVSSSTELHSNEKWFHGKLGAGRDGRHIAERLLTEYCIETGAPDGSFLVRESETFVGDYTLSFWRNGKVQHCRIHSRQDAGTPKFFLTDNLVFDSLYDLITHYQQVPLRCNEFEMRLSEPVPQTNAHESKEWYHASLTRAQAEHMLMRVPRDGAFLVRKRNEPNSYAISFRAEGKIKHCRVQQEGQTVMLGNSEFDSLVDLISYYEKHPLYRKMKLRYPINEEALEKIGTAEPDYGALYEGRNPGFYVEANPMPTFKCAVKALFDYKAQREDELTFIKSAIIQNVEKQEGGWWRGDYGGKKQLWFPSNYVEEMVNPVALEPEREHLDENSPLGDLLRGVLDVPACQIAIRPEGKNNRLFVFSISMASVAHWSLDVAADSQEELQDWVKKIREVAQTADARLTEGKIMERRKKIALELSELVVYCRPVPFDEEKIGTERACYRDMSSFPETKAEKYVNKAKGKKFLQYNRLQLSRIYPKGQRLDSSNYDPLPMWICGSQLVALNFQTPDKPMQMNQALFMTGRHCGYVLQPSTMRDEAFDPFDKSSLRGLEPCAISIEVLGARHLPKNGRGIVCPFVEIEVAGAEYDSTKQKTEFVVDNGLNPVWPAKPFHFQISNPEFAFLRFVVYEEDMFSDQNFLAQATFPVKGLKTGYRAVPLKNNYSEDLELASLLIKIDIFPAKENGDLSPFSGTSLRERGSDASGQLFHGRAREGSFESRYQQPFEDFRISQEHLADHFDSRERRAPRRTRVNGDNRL
ADAM10 inh – inhibitors of human ADAM10 | O14672 | recombinant ADAM10, EDANS/DABCYL FRET peptide cleavage, 3 h | inhibition, % at 7 µM | 370,000 compounds, 0.62% hits | AID 720582;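 active = inhibition above a per-campaign cutoff equal to the mean of compounds falling between control-based bounds plus 3 SD, cut at about 20% in these data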;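 note: 0% = DMSO wells while the 100% control is not disclosed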
PLC-beta3 inh – blocks human PLC-beta3 enzyme activity | Q01970 | Purified PLC-beta3, fluorogenic substrate, fluorescence | inhibition, % at 12.2 µM | 370,000 compounds, 0.18% hits | AID 720704; in the data active = inhibition above about 11%;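 note: 0% = median of compound wells on plate and 100% = full blocker control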
ADAM17 inh – inhibitors of human ADAM17; 370,000 compounds, 0.83% hits; recombinant ADAM17, EDANS/DABCYL FRET peptide cleavage; inhibition, % at 6.95 µM;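 active = inhibition above the mean of compounds lying between control limits plus 3 SD, set per campaign, cut at about 8.5% in these data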;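 note: 0% = DMSO-only wells as the low control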
TbMetRS confirm – Trypanosoma brucei MetRS inhibition confirmed. T. brucei MetRS enzyme, luminescence (ATP depletion). shares compounds with Tb MetRS inh. inhibition, % at 11.9 µM. AID 624412. 1,400 compounds, 93% hits; in the data active = inhibition above about 7%
Jurkat tox – counter-screen for T. brucei MetRS inhibitors: Jurkat cell cytotoxicity; shares compounds with Tb MetRS inh; Jurkat cells viability, ATP luminescence; inhibition, % at 8.3 µM; 1,400 compounds, 12% hits; in the data active = inhibition above about 15%;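 note: 0% = vehicle and 100% = reference inhibitor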
TbMetRS FP orth – orthogonal test for Trypanosoma brucei MetRS inhibitors | 1,400 compounds, 44% hits | purified T. brucei MetRS, fluorescence polarization | inhibition, % at 11.9 µM | shares compounds with Tb MetRS inh; in the data active = inhibition above about 17%;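 note: 0% = vehicle wells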
The depositor's hits bear a star; i = inactive; / = not tested or not shown. Sampled rows, rich in hits. Any-hit rate of the full collection: about 2.3%.

SMILES	Tb MetRS inh	PLC-gamma1 inh	ADAM10 inh	PLC-beta3 inh	ADAM17 inh	TbMetRS confirm	Jurkat tox	TbMetRS FP orth
O=C(CNC(=O)c1cccc(Br)c1)N/N=C/c1cccs1	6.0*	-0.5	9.8	-4.2	2.1	19.6*	2.6	1.9
O=C(NCc1cccc(C(F)(F)F)c1)c1ccc2c(c1)OCCO2	0.4	2.4	-1.0	-1.2	-1.3	/	/	/
Cc1ccc(-c2nc(CS(=O)CC(=O)NCCCN3CCN(Cc4ccccc4)CC3)c(C)o2)cc1 (configuration not stated)	-1.4	0.2	-6.2	-10.1	0.8	/	/	/
O=C(Cc1nc2ccccc2[nH]1)c1ccc(Br)cc1	10.8*	-38.5	-9.5	-66.4	-6.6	2.3	9.5	5.8
Cc1ccc2[nH]c3c(N4CCN(Cc5ccccc5)CC4)ncnc3c2c1	8.1*	-108.6	-349.6	-150.9	-58.5	17.9*	15.3*	3.6
Cc1ccccc1Oc1cc(NC(=O)Cn2cnc([N+](=O)[O-])c2)cc([N+](=O)[O-])c1	9.6*	3.9	11.8	6.4	7.4	24.2*	11.6	16.8*
CC(C)CC(N)c1csc(NC(=O)Nc2ccccc2Cc2ccccc2)n1 (configuration not stated)	0.1	2.5	5.7	4.6	-2.1	/	/	/
CN(/N=C/c1cc(Cl)ccc1O)C1=NS(=O)(=O)c2ccccc21	-0.8	0.8	3.2	-3.7	1.3	/	/	/
Cc1ccc2nc(SCC(=O)Nc3ccc(F)c([N+](=O)[O-])c3)[nH]c2c1	39.1*	2.4	17.0	2.5	8.2	49.8*	19.4*	26.6*
O=C1C(Cc2ccccc2)Nc2ncnc(N3CCN(c4ccccc4)CC3)c2N1Cc1ccc(Cl)cc1 (configuration not stated)	-0.2	0.7	14.8	-2.0	5.4	/	/	/
Clc1ccccc1N1CCN(Cc2c[nH]c3ccccc23)CC1	0.3	5.1	3.4	-6.1	0.2	/	/	/
COc1ccc(NC(=O)Nc2ccccc2)cc1S(=O)(=O)N1CCCCC1	11.2*	0.0	4.2	0.9	2.6	27.0*	6.6	14.6
O=C(NNC(=O)c1cc(-c2cccnc2)nc2ccccc12)Nc1ccc(Cl)cc1	20.1*	-4.7	-0.6	-13.3	-4.8	31.0*	-7.9	21.7*
O=C(Nc1ccc2c(c1)OCCO2)C(c1ccnc2ccccc12)N1CCN(c2ccc(F)cc2)CC1 (configuration not stated)	-0.6	-2.1	12.3	-5.2	5.4	/	/	/
COc1ccccc1N1C(=O)c2ccccc2NC1c1ccc(O)cc1 (configuration not stated)	6.8*	-207.5	-401.1	-271.8	-153.2	5.4	-8.9	0.8
O=C(CCC(=O)Nc1ccccc1Cl)N/N=C/c1c[nH]c2ccccc12	8.0*	1.0	-1.9	3.0	-0.2	15.6*	-3.2	1.6
CC1CCN(c2ccccc2NC(=O)c2ccc(Br)o2)CC1	-0.4	-0.5	5.0	-7.0	-0.1	/	/	/
COC(=O)[C@]12CCCCC=C1N(CCc1ccc(OC)c(OC)c1)C(=O)[C@H](CC(=O)NCc1ccc(OC)c(OC)c1)C2	0.0	1.3	-2.7	4.1	-3.2	/	/	/
Cc1ccc(S(=O)(=O)N2C[C@H]3C(=O)C[C@@H](c4ccc(Cl)cc4)N(S(=O)(=O)c4ccc(C)cc4)[C@H]3C[C@H]2c2cccc3ccccc23)cc1	-0.3	-3.1	4.3	-4.5	6.9	/	/	/
Cc1ccc2[nH]c(=O)c(CN(CCN3CCOCC3)C(=O)Nc3ccc(F)cc3)cc2c1	5.9*	0.2	-30.3	1.2	-7.8	9.1*	3.1	-0.3
O=C(Cn1c(/C=C/c2ccccc2)nc2ccccc21)Nc1ccc(F)cc1	32.1*	-365.6	-464.8	-351.7	-159.3	55.2*	7.7	39.5*
Cc1ccc(CSCCNC(=O)c2ccc(N(C)S(=O)(=O)c3ccccc3)cc2)cc1	0.1	-1.9	15.0	-0.3	2.2	/	/	/
Cc1cc(Br)ccc1NC(=O)c1ccc(-n2cncn2)c([N+](=O)[O-])c1	32.1*	-1.7	-0.5	-2.4	-2.0	79.2*	1.6	52.4*
Cc1nc(NC(=O)C2CC2)sc1C(=O)Nc1ccccc1	1.4	0.1	7.0	-2.6	1.5	/	/	/
N/C(=N\N=C\c1ccc(O)c(O)c1)c1nonc1N	-0.4	-21.1	-36.1	-32.9	-14.6	/	/	/
SMILES	Tb MetRS inh	PLC-gamma1 inh	ADAM10 inh	PLC-beta3 inh	ADAM17 inh	TbMetRS confirm	Jurkat tox	TbMetRS FP orth
O=c1[nH]c2ccc(Cl)cc2c(=O)n1Cc1ccco1	9.4*	1.9	1.6	-2.6	-2.5	27.9*	-3.2	12.5
O=C(Cn1c(=O)oc2ccccc21)Nc1ccc2c(c1)OCCO2	-1.1	-0.8	5.0	2.7	-2.2	/	/	/
c1ccc2c(c1)CCN(c1ncnc3c1[nH]c1ccccc13)C2	12.9*	-47.1	-80.3	-58.0	-21.6	9.1*	46.5*	9.8
c1ccc(C[n+]2c(-c3ccccc3)csc2Nc2ccccc2)cc1	0.1	-1.9	-5.8	-1.1	-2.7	/	/	/
COc1ccc(-c2coc3c(C(=O)Nc4cccc(C(C)=O)c4)cccc23)c(C)c1	7.6*	-3.1	-3.0	1.0	-3.4	1.5	7.9	21.5*
COC(=O)[C@]12C[C@H](CC(=O)NCCCCc3ccccc3)C(=O)N(CCc3ccc(OC)c(OC)c3)C1=C[C@H](COCc1ccccc1)O[C@@H]2C	/	1.6	3.9	0.0	-0.9	/	/	/
CC(C)(C)OC(=O)CNC(=O)c1nc[nH]c1C(=O)NCC(=O)OC(C)(C)C	0.2	2.6	-6.8	2.1	-0.5	/	/	/
O=C(Nc1ccc2c(c1)OCO2)NC1CCN(S(=O)(=O)c2ccc(F)cc2)CC1	/	-4.4	-7.2	2.1	0.4	/	/	/
O=C(CN1CCN(Cc2ccc(Cl)cc2)CC1)N/N=C/c1c[nH]c2ccccc12	8.4*	2.0	-4.1	-5.1	-2.0	30.8*	0.4	15.6
COC(=O)[C@]12C[C@H](CC(=O)NCc3cccc4ccccc34)C(=O)N(Cc3ccccc3)C1=C[C@H](C(C)C)O[C@@H]2C1CC1	/	-60.1	7.1	1.3	2.3	/	/	/
COc1ccccc1NC(=O)c1ccc(-n2cccn2)c([N+](=O)[O-])c1	2.0	0.2	-5.5	7.0	-1.7	/	/	/
COc1ccc2[nH]c3c(NCCCOC(C)C)ncnc3c2c1	6.2*	i	i	i	i	17.4*	8.9	10.1
Cc1ccnn1-c1ccc(C(=O)OCC(=O)Nc2ccc(F)cc2)cc1	-0.1	1.1	4.3	0.7	0.6	/	/	/
CCN(C)C1CN(Cc2cn(Cc3cc(C)cc(C)c3)nn2)S(=O)(=O)C1 (configuration not stated)	-0.6	-1.4	-11.2	-0.8	-6.2	/	/	/
O=C(NCc1nc2ccccc2[nH]1)C1=C[C@@H](C2CCCCC2)C[C@@H](OCc2ccc(CO)cc2)O1	9.0*	0.3	-2.2	0.8	-1.1	82.1*	1.0	53.9*
COCCN1C[C@@H](CO)O[C@@H](n2cnc3c(N4CCCC4)ncnc32)C1	0.0	1.5	-16.0	-0.5	-3.7	/	/	/
COCCNc1ncnc2c1[nH]c1ccccc12	59.0*	-10.1	-112.2	-18.1	-39.9	77.0*	11.1	42.0*
CCCOc1ccc(F)cc1-c1cc(C(=O)Nc2ccccc2)[nH]n1	-0.2	0.1	-3.0	4.8	4.7	/	/	/
